Laboratory results published in the EternaBench riboswitch data.

System: MS2 coat protein
Assay: apparent Kd, MS2 coat protein; higher = weaker binding; RNA-MaP array; FMN 200 µM where present
Outline: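 SNAP-549-labelled MS2 coat protein, doubled from 0.7 or 1.5 nM to 3 µM, was titrated over designs transcribed by stalled E. coli RNA polymerase on Illumina sequencing-chip clusters. Titrations were run without and then with constant ligand in 100 mM Tris-HCl pH 7.5, 80 mM KCl, 4 mM MgCl2, BSA, DTT, yeast tRNA and Tween-20. The apparent Kd is the median of filtered per-cluster fits to green signal normalised to red-channel RNA signal and control-cluster median Fmax.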

[1] = designed as: ON switch for flavin mononucleotide, no ligand
[2] = ligand present: flavin mononucleotide, designed as: ON switch for flavin mononucleotide
[3] = designed as: OFF switch for flavin mononucleotide, no ligand
[4] = ligand present: flavin mononucleotide, designed as: OFF switch for flavin mononucleotide

Sequence	apparent Kd [1] [nM]	apparent Kd [2] [nM]	apparent Kd [3] [nM]	apparent Kd [4] [nM]
GCCAUCACAUGAGGAUAUGCUCCCGUUUCGGGAGCAGAAGGCAUGUCAUCAGACAUGAGGAUCACCCAUGUAGUUAAGAUGGCA	361	15.1		
UGACAUAUAUAGAAGGGUAUGUGGGAAUUACAUGAGGAUCACCCAUGUUUUAUAGGAUAUGUAUAUAGUUUUUAAUCAAGUUUA			35.1	26.9
GGUGGACAUGAGGAUCACCCAUGUGAGGAUAUCGGCUGGUACGUGGUGGCUGGCAUCUCGAGAAGGCACAUAGU			80.1	202
UUGGACGUCGUAGGAUAUGUAGGAUAUUCCUACAUGAGGAUCACCCAUGUUGACAUGGAAGAAGGACACAAGGACGAUGUCCAU	664	15.8		
CCCUCACAUGAGGAUCACCCAUGUCAGGAUAUCUAGUCAGACAGUGUAGCACUAAUGAAGAGAAGGGACGUAUG			25.6	26.8
AUUGAUGUUGAGGAUAUGCUUUUAUUUGUUCUUGCAGAAGGCGAUACAUGAGGAUCACCCAUGUUCAUGGAAGU			51.6	46.6
GAGCGAAAGCUCAAUGUCGAUAGCAGAAGGACAUCCUUUAACAUGAAAACAUGAGGAUCACCCAUGUAGGAUAUGCUAUCGACU			6.66	7.92
GGAGCCGGCACUGAGGAUAUUCAUAUUAAAACAUGAGGAUCACCCAUGUAGGCCAGAAGGCCUUGGGAGAAGGCGGGUCGGCCCG	531	35.3		
UUAUUAUGUGUAGGAUAUGCAUAUUACUAUUAUGCAGAAGGACAUGAGGAUCACCCAUGUAUAUUAUUAUUAUAUAUUAUAUAU			14.9	22.4
GGGUACAUCGGAGGAUAUCAUGUAAAUACAUGAGGAUCACCCAUGUCGAUGGAGACAUCGGAGAUGGAGAAGGCCGAUGUACCG	538	102		
AAGUACGUAAAGAAGGCGCGGGCAACCAUUCUGCGAGGAUAUUUACAUGAGGAUCACCCAUGUGCAUGGGAUCGAGAAGAAUUG			159	41.9
UUGAAGAAUUAAGGAUAUUGAUUACAUAUGUUAAACAUGAGGAUCACCCAUGUGGGUUGCGGUAUCGAGAAGGUAAAUUAAUAG	115	107		
AGCUACGUUUCGUAGCAGCUAGGUGAGGAUAUUCAAAAUUUCACAUGAGGAUCACCCAUGUAUGUGAAGAAGGCGCCUAGAAAG	7.29	4.74		
GCGAGUAAAGCAGGAUAUCUAUUGUCUCGGAAACAUGAGGAUCACCCAUGUAGAGAAGGGCUAAGUCAUACAAUUCGAACUCGC			11.2	10.8
UUAUGACCGUAAAUAAGGUUGUCGAAGGAUAUUACAGGAGUACGAUCACAUGAGGAUCACCCAUGUAAGAAGGUCGAUACGCUG			17	76.4
CUUUUGUGAGGAUAUGUGGCUUCGAUCGUGAGAUCGAGGCUACAGAAGGCACAUGAGGAUCACCCAUGUUCCUC			60.4	777
ACGUUUUAUGCAGGAUAUUGAAAUAUAUUUAAACAAGAAGGGCAAUACAUGAGGAUCACCCAUGUCAGCAUGGUAUUUAAGUUC			43.9	45.4
GGGUUGUGAGGAUAUUAGUUGUACGUCAAUAGACGUAUAAGUGAGAAGGCACAUGAGGAUCACCCAUGUUCCUG			20.8	80.1
AAACAUGUCCGAGGAUAUCUGAGAUCAUUUUCAAGAGAAGGCGGACAUGAGGAUCACCCAUGUCUCUCCUCAUCAACGCCAAAU			26.9	51.7
UAUAUAUAGUAAGGAUAUGUAUUUAAUUUAUAAACAGAAGGUACUGACAUGAGGAUCACCCAUGUUUUAGUGUGGGCAUGUAGA			97.9	147
AUGCUUCACACAGGAUAUACAUGAGGAUCACCCAUGUGUCCUAGGUAGCUGACACGAGCUACCCGGUAGAAGGGUGUGAAGCAU			17	58.4
UGUUGGAGCGAGAAGGGACGAUGGGAAGCUGUAAGCUGGCACUGUAGACAUGAGGAUCACCCAUGUCAGGAUAUUGCCGAACUA			5.98	10.2
ACUCGACAUGAGGAUCACCCAUGUGAGGAUAUCGUUAUUUACUUUGUUUAUAGUAUCUCGAGAAGGCACAUUUG			18.1	54.6
UAAUAUUUAUAAUAUUAUUACAUUAGAAGGCUAGACAUGUGGAUACAUGAGGAUCACCCAUGUAUAGAGGAUAUAGACAUAUAU			29.5	79.9
GGUCCAUCAUGAGGAUAUGGCACCUUAUUGGUGCCAGAAGGCAUGUCUAUUGACAUGAGGAUCACCCAUGUAUUAAUUUGGACC	1040	80.7		
AUUAUUAUAUUAUACAUGAGGAUCACCCAUGUUAUAAGUCAUGAGGAUAUGGUUAUGUAGAUUUGCCAGAAGGCAUUUAACUUA	14.9	9.91		
CUUUUGUGAGGAUAUCAGUAGUAAUAUAAUAGUAUUACUACUGAGAAGGCACAUGAGGAUCACCCAUGUUCCUC			27.4	50.3

Sequence	apparent Kd [1] [nM]	apparent Kd [2] [nM]	apparent Kd [3] [nM]	apparent Kd [4] [nM]
GAGCUCGAUGAGAAGGGUUACAUGAGGAUCACCCAUGUCGACCUUGGCGUAACAGGAUAUCAUCGGACUCAGUGCGUUGACCCA			25.6	137
ACAUGAGGAUCACCCAUGUUGAAUUAGGAUAUUUGACUGCACAUGAGGUUCACCCAUGUUCAACCGGAGAAGGGAUUAAUAAUU	82.5	83.6		
GGUUAUUGCAAGGAUAUGCUAUUAUUUUAUUUUGCAGAAGGUGCAACAUGAGGAUCACCCAUGUUGGAGGGUUU			21.5	41.1
AUGUUGAGCAGUGUAUUAAGAUCACAUGAGGAUCACCCAUGUAGAAGGCACGAGCUGAUCGCUCGUGAGGAUAUACAUCACUGC			10.3	110
AAACGACGUCAGAAGGCCGAUGGAUUUGACCACGGAGGAUAUGACAUGAGGAUCACCCAUGUGGUGCUUCUAACCCGCUGGGCC			501	69.7
GUAUAUAUUACAUGAGGAUCACCCAUGUCAGAACGGGUAAUCAGAAGGUAUUAUUAGAGAAAGGGUAAGGAUAUGAUUAUAUAU	605	224		
CCGGAAUAGCAGGAUAUAGGAGUCGAUAGACACCUAGAAGGGCUGACAUGAGGAUCACCCAUGUGUCCUACCGG			81.2	50.8
GGGUGAUCAGGAUAUACAGAAAUGCGAAAGCAUUUCUGUAAACAUGAGGAUCACCCAUGUAGAAGGAAACUUCA			17.9	13.8
CCAUGGCUGUUAGGAUAUGUCUGACAAAGUCAGACAGAAGGGACAUGAGGAUCACCCAUGUGAAGAAAACCACAUUUGCCAUGG			7.74	7.72
CCAUGACAAAGUCAUGGUUAACGAACAUGAGGAUCACCCAUGUAGGAUAUGCUACUCAAAGAGUAGCAGAAGGACAUGUGCCUU			34.3	259
ACGGAACAUGAGGAUCACCCAUGUAUCUGAAAUAUGGACUCACAGGAUAUUCAGAGUUGCCAAUCGGAGAAGGGUGACUCCAGA	25.5	17.2		
UUGGACGUCGUAGGAUAUGUAGGAUAUUCCUACAUGAGGAUCACCCAUGUUGACAUGGAAGAAGGAUAGAAGGACGAUGUCCAU	624	81.5		
GGUACUCAAAGAGUACCAAUACGAACAUGAGGAUCACCCAUGUAGGAUAUGCUAAAACCGGAGUAGCAGAAGGACAUGUGCCUA			15.3	66.6
GCCCAGCCCAGGCCCACGGCAUCACAGGAUAUGCCGAUAACAUGAGGAUCACCCAUGUCAACUCCGCAGAAGGGUGAUAUCGUG	121	22.1		
UCUAUGCAGACCCUUAUAAAACAUGAGGAUCACCCAUGUGAGAGAAGGGCCUAACGGCAGAGAAGGCAGGAUAUCUUAUGAUGG			7.46	12.9
GUCAAGUGAGGAUAUGAUUGUACAGCAGACUAGCGUCUGCAUCAGAAGGCACAUGAGGAUCACCCAUGUUUGUC			20.6	17.1
AGCUGUGGCCGAGGAUAUCUAACUUCAAUAACCGAAAUAUAAUCGGACAUGAGGAUCACCCAUGUAGAGAAGGCGGUCUCAGCA			15.2	20.1
AUUAUUGGCUAAGGAUAUGGAUACAUGAGGAUCACCCAUGUAUUUUUUGUGAUCAUAUAAAUGAUCCAGAAGGUAGCUGUUUAU			23.1	70.1
UUUUUUAUCGUAGGAUAUAGGUUGAAUAAUAGACUAGAAGGACGUGACAUGAGGAUCACCCAUGUUUUUUAAGUGUCGAAGUGU	26.9	25.7		
GCCUGAUCAACUCUAGGCCCAGACAGAAGGGCACACGGUCUAAGUCACAUGAGGAUCACCCAUGUGCAGGAUAUGUCUCGACUC			8.03	21.4
CAGAUAAAAGUGUGGUCCUCGACAUGAGGAUCACCCAUGUACGAGGAUAUGUAAUAUACGGUAUAGCAGAAGGCGUAUGGGUGU			37.7	36.2
UUGUUUUGAAAUUAACAUGAGGAUCACCCAUGUCUUGACACAGAGGAUAUACAUGAAUGUAGGUAGUAGAAGGCUGUUUAGUGU	79.5	60		
CGCACUGAUAGAGGAUAUGUUUUACAUGAGGAUCACCCAUGUGUACAAGGAUUAAUAUAUAAGUAACAGAAGGCUAUUUGUGCG			6.55	5.85
AGUACUCAAAGAGUACCAAUACGAACAUGAGGAUCACCCAUGUAGGAUAUGCUACUCAAAGAGUAGCAGAAGGACAUGUGCCUA			18.2	82.3
UGUAUCUAGUAAGGAUAUACUAUUGAUUCAAUUGUAGAAGGUACAGACAUGAGGAUCACCCAUGUAGUUAUGGAUAUUAGAUAU	74.1	42.3		
GCGUGACAUGAGGAUCACCCAUGUACUCGAGAAAUCGAGUGUAGAAGGGUGACCGGUCGUUUGGCACAGGAUAUACACGCUGUG	27.3	16.3		
GACUGAUUGUAGAAGGUACUUGAAAAUAUAUAAUAUCUCAUGUGACAUGAGGAUCACCCAUGUAGUAAGGAUAUACAUAUCACA	17.7	17.9		
